Shown are actives, neighbours in structure and some others; about 1.6% of the full set was active somewhere.
ATG4B inhibitor: ATG4B protease inhibitors, primary screen, biochemical, fluorescence, uHTS. 340,000 tested, 0.51% active. AID 504462, 2011. ATG4B cleavage of LC3-PLA2, NBD-HPC fluorescence, 1 h. Cysteine protease ATG4B (Homo sapiens), Q9Y4P1. inhibition, % at 8.33 µM; in the data active = inhibition above about 40%
HKDC1 inh: HKDC1 hexokinase inhibitors, primary screen, biochemical, fluorescence, uHTS; Q2TB90; recombinant HKDC1, G6PDH/diaphorase resazurin coupled fluorescence; inhibition, % at 20 µM; 340,000 tested, 0.16% active; AID 493160, 2011;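 active = inhibition above about 35% when tested at 20 µM, limit read from the data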;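 also: plate controls were DMSO wells with enzyme for no effect and DMSO wells lacking enzyme for full effect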
Target sequence (Q2TB90 whole entry, looked up): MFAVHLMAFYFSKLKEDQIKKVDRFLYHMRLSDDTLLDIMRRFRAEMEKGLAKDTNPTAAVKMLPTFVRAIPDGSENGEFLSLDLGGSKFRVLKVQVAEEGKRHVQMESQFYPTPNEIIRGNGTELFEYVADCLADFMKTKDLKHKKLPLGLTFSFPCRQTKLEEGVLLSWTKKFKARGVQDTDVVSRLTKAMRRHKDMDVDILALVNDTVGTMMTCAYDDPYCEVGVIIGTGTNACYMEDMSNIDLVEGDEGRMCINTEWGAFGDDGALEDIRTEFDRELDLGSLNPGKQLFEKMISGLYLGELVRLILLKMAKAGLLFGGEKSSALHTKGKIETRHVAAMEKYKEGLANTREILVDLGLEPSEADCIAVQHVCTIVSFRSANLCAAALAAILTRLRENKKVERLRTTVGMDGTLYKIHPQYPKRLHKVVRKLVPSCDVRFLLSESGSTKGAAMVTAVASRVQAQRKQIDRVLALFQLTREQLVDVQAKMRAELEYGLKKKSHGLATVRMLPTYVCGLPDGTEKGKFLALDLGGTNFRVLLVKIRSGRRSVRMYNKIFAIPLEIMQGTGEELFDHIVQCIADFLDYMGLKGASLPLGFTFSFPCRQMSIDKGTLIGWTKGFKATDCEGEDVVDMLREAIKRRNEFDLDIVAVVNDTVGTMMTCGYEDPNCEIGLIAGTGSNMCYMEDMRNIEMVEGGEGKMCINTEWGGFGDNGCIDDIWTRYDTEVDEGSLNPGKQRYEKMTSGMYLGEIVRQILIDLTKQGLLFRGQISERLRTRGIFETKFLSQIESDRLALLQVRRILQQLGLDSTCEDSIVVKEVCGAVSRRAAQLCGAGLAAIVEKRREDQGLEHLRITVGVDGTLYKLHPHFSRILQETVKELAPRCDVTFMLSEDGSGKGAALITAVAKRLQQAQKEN
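Incubation: 90 min at room temperature in dark / Material: recombinant HKDC1 (HK5) hexokinase enzyme, produced in-house / Quantity: enzyme 5 µg/mL final / Compound: one dose of 20 µM, 1% DMSO / Reagent: glucose and ATP substrates / Buffer or medium: Tris pH 8.0 buffer with MgCl2, Tween-20, BSA, BME / Technique: resorufin fluorescence at 613 nm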
T cell HTS: modulators of CD8 T cell-vesicle binding, primary screen, mouse 2C CD8+ T cells, flow cytometry; 2C CD8+ T cell-vesicle binding; hits give low values; response (vesicle binding), % at 7 µM; 330,000 tested, 0.068% active; AID 2052, 2009;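 active = response, share of CD8 T cells binding vesicles, and their 90th percentile fluorescence all below set limits, cut at about 80% in these data, passing the limit was not always enough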;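 also: values below 100% mean blocked vesicle binding to the CD8+ T cells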
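Material: 2C TCR transgenic mouse naive CD8+ T cells, MACS-purified. Also added: QL9-charged Drosophila Ld/ICAM-1/B7-1 vesicles. Timing: binding 1.5 h at 37 °C. Measured by: high-throughput flow cytometry with anti-B7-1 and anti-CD8 staining. Read-out: percent CD8+ FL2 mean versus row control. Controls: Unloaded micro-vesicles (low), QL9 vesicles with 0.7% DMSO (high).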
PKA-R1A act: activators of PKA-R1A holoenzyme, primary screen, biochemical, fluorescence polarization, Cy5-IP20, bovine R1A, mouse PKAc; cAMP-dependent protein kinase type I-alpha regulatory subunit (Bos taurus) + …; PKA-R1A dissociation; scaled: DMSO 0%, 113 µM cGMP 100%; 340,000 tested, 0.083% active; activation, % at 11.4 µM;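 active = percent activation above the mean of all tested compounds plus 3 SD, cut at about 19% in these data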;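 also: higher means more PKAc released from R1A so a rise in polarization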
PKA-R2B act: activators of PKA-R2B holoenzyme, primary screen, biochemical, fluorescence polarization, Cy5-IP20, human; PKA-R2B holoenzyme dissociation; R2B truncated from residue 108, S112A mutant; 0% DMSO only, 100% 113 µM cGMP; activation, % at 11.4 µM; cAMP-dependent protein kinase catalytic subunit beta (Homo sapiens) + cAMP-dependent …; 340,000 tested, 0.079% active;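 active = activation above a cutoff set at the mean over all compounds plus 3 SD, cut at about 18% in these data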;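 also: higher means more holoenzyme dissociation and a rise in polarization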
PfG6PD inh: PfG6PD enzyme inhibitors, primary screen, biochemical, fluorescence intensity, uHTS. PfGluPho enzyme, NADPH resazurin-diaphorase fluorescence. AID 504690, 2011. 350,000 tested, 0.78% active. inhibition, % at 20 µM. glucose-6-phosphate dehydrogenase-6-phosphogluconolactonase (Plasmodium falciparum 3D7);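 active = inhibition reaching at least a set limit at 20 µM in the primary screen, cut at about 59% in these data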;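 also: 0% = DMSO wells with substrate and 100% = DMSO wells lacking glucose-6-phosphate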
ATG4B confirm: ATG4B protease inhibitors, retest, confirmation, biochemical, fluorescence, single concentration | shares compounds with ATG4B inhibitor | ATG4B protease fluorescent substrate cleavage assay | inhibition, % at 8.33 µM | 320 tested, 92% active; in the data active = inhibition above about 39%
PLA2 ctr: PLA2 enzyme inhibition, counter-screen for ATG4B inhibitor project, biochemical, single concentration, uHTS hits; shares compounds with ATG4B inhibitor; purified PLA2, NBD-C6-HPC fluorescence, 45 min; inhibition, % at 8.33 µM; 1,600 tested, 66% active; in the data active = inhibition above about 50%
The depositor's hits bear a star.

Results for O=C(Cn1cccc1C(=O)c1ccccc1)NCCc1ccc(Cl)cc1 ?
ATG4B inhibitor: 44.7*; HKDC1 inh: -3.0; T cell HTS: 475.7; PKA-R1A act: 2.7; PKA-R2B act: 4.7; PfG6PD inh: 5.7; PLA2 ctr: 52.8*

Results for CNC1=C(N(C(C)=O)c2ccc(Br)cc2)C(=O)c2ccccc2C1=O ?
ATG4B inhibitor: -7.7; HKDC1 inh: 9.2; T cell HTS: 737.0; PKA-R1A act: -5.2; PKA-R2B act: 2.9; PfG6PD inh: 43.5

How did Cc1cccc(N2CC(C(=O)Nc3nccs3)CC2=O)c1C (stereo not drawn) do in these assays?
ATG4B inhibitor: -0.6; HKDC1 inh: -3.0; T cell HTS: 169.8; PKA-R1A act: 15.8; PKA-R2B act: -5.3; PfG6PD inh: 4.4

How did COc1ccc(S(=O)(=O)Nc2ccc3c(c2)OCO3)cc1 do in these assays?
ATG4B inhibitor: -12.3; HKDC1 inh: 1.9; T cell HTS: 306.7; PKA-R1A act: 0.3; PKA-R2B act: -5.2; PfG6PD inh: 3.6

What do the screens show for `Cn1c(=O)c2c(ncn2CC(=O)OCC(=O)Nc2ccc(F)cc2F)n(C)c1=O`?
ATG4B inhibitor: 5.5; HKDC1 inh: -4.0; T cell HTS: 321.9; PKA-R1A act: 8.5; PKA-R2B act: 3.2; PfG6PD inh: -5.5

Results for CCN(Cc1ccccc1)C(=O)c1cccc(OC2CCN(C(=O)C3CC3)CC2)c1 ?
ATG4B inhibitor: 42.9*; HKDC1 inh: 2.7; T cell HTS: 326.4; PKA-R1A act: 8.0; PKA-R2B act: 10.9; PfG6PD inh: -14.1; PLA2 ctr: 33.9

Results for Cc1ccc(O)c(N=Cc2cc(Cc3ccccc3)cc([N+](=O)[O-])c2O)c1 ?
ATG4B inhibitor: 79.3*; HKDC1 inh: 17.3; PKA-R1A act: -0.6; PKA-R2B act: 6.2; PfG6PD inh: 44.6; PLA2 ctr: 75.6*

How did O=C1c2ccccc2N2C(=O)c3ccccc3C2N1Cc1ccccc1 (stereo not drawn) do in these assays?
ATG4B inhibitor: 24.8; HKDC1 inh: -7.2; T cell HTS: 134.2; PKA-R1A act: -9.3; PKA-R2B act: 5.1; PfG6PD inh: -33.2

How did COc1ccc(S(=O)(=O)Nc2ccc3c(c2)C(=O)N([C@H](C)CO)C[C@H](C)[C@@H](CN(C)C(=O)Nc2ccccc2)O3)cc1 do in these assays?
ATG4B inhibitor: -12.4; HKDC1 inh: -6.7; T cell HTS: 319.2; PKA-R1A act: -0.4; PKA-R2B act: 1.6; PfG6PD inh: 0.4

How did CCC(CC)C1=NN2C(=N)/C(=C\c3cc(C)n(-c4cccc(C)c4)c3C)C(=O)N=C2S1 do in these assays?
ATG4B inhibitor: 58.9*; HKDC1 inh: 4.6; T cell HTS: 144.5; PKA-R1A act: -15.9; PKA-R2B act: -5.2; PfG6PD inh: -46.4; ATG4B confirm: 47.8*; PLA2 ctr: 8.8

What do the screens show for `Cc1cc2cc(C)c3nnc(SCC(=O)NCc4ccc5c(c4)OCO5)n3c2cc1C`?
ATG4B inhibitor: -5.2; HKDC1 inh: 31.4; T cell HTS: 723.8; PKA-R1A act: 4.3; PKA-R2B act: -2.6; PfG6PD inh: -3.4

How did O=C1OC2(CCCCC2)OC(=O)C1=CNc1ccc2c(c1)OCO2 do in these assays?
ATG4B inhibitor: 7.2; HKDC1 inh: -2.2; T cell HTS: 344.4; PKA-R1A act: -9.8; PKA-R2B act: -6.9; PfG6PD inh: 19.0

What do the screens show for `O=C(Nc1ccccc1Cl)C1C(c2ccccc2)C1(Cl)Cl` (stereo not drawn)?
ATG4B inhibitor: 51.6*; HKDC1 inh: -1.9; T cell HTS: 184.9; PKA-R1A act: 7.2; PKA-R2B act: 0.7; PfG6PD inh: 3.4; PLA2 ctr: 56.3*

What do the screens show for `O=C(/C=C/c1cccs1)N1CCCCC1`?
ATG4B inhibitor: -1.7; HKDC1 inh: -14.1; T cell HTS: 121.4; PfG6PD inh: -1.1

Results for Cc1ccc(-n2c(O)c(C=Nc3ccccc3-c3n[nH]c(=S)[nH]c3=O)c3ccccc3c2=O)c(C)c1 ?
ATG4B inhibitor: 43.0*; HKDC1 inh: -0.1; T cell HTS: 119.1; PKA-R1A act: -2.2; PKA-R2B act: -8.2; PfG6PD inh: 35.0; ATG4B confirm: 65.5*; PLA2 ctr: 47.6

How did CC(=O)N1CCN(C(=O)CNC(=O)c2ccc(C)s2)CC1 do in these assays?
ATG4B inhibitor: -3.2; HKDC1 inh: -6.5; PKA-R1A act: -3.1; PKA-R2B act: 6.0; PfG6PD inh: -3.8

What do the screens show for `CC(=O)c1cccc(NC(=O)CN2C(=O)NC(C)(c3ccc4c(c3)OCCCO4)C2=O)c1` (stereo not drawn)?
ATG4B inhibitor: 4.0; HKDC1 inh: -0.5; T cell HTS: 307.6; PKA-R1A act: -11.6; PKA-R2B act: 0.4; PfG6PD inh: -12.1

What do the screens show for `Cn1c(C(C#N)C(=O)c2sc3ccccc3c2Cl)nc2ccccc21` (stereo not drawn)?
ATG4B inhibitor: 14.0; HKDC1 inh: 7.1; T cell HTS: 204.7; PKA-R1A act: 1.5; PKA-R2B act: -0.9; PfG6PD inh: 9.0

What do the screens show for `COc1ccc(C(C(=O)NCC2CCCO2)N(C(=O)CNC(=O)c2ccco2)c2ccccc2)cc1OC` (stereo not drawn)?
ATG4B inhibitor: -2.2; HKDC1 inh: -1.3; T cell HTS: 894.4; PKA-R1A act: 7.1; PKA-R2B act: 4.0; PfG6PD inh: -1.5

What do the screens show for `CN(CC(=O)NCC1CCCO1)S(=O)(=O)c1cc(Cl)ccc1Cl` (stereo not drawn)?
ATG4B inhibitor: 93.0*; HKDC1 inh: 1.3; T cell HTS: 239.2; PKA-R1A act: 0.6; PKA-R2B act: -6.1; PfG6PD inh: -14.0; PLA2 ctr: 1.6

How did C/C(=N\NC(=O)c1ccc(OC2CCCC2)cc1)c1ccc(O)cc1 do in these assays?
ATG4B inhibitor: 41.5*; HKDC1 inh: -2.9; T cell HTS: 530.1; PKA-R1A act: -0.3; PKA-R2B act: 1.5; PfG6PD inh: 0.0; PLA2 ctr: 48.4

How did Cc1ccc(NC(=S)NCc2ccccc2)cc1[N+](=O)[O-] do in these assays?
ATG4B inhibitor: 54.1*; HKDC1 inh: 0.3; T cell HTS: 274.7; PKA-R1A act: 17.7; PKA-R2B act: 0.8; PfG6PD inh: 11.1; PLA2 ctr: 62.5*
